The results in this text go back to ChEMBL document CHEMBL4513216, “Probing the Open Global Health Chemical Diversity Library for Multistage-Active Starting Points for Next-Generation Antimalarials” (ACS Infect Dis, 2020).

SMILES strings stand for the structures.

A short description of this data set: Toxicity liver stage against HepG2, at 10uM. More on the design: test concentration 10 uM, cell line HepG2-A16-CD81EGFP. The class given is cell-based. The following applies: human, HepG2-A16-CD81EGFP cells; read-out: INHIBITION
An outline of the steps:
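Uninfected HepG2-A16-CD81EGFP cells, 3 × 10^3 per well, 1536-well, plated on prespotted compound at 10 μM final, parasite-free screening media added to match infected plates; puromycin 10 μM positive, DMSO 0.5% negative; run in parallel with 48 h PbLuc assay at 37 °C, 5% CO2; viability by CellTiter-Glo luminescence, normalized to controls.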
For `CCN(C(=O)c1cccc2c1OCO2)c1ccccc1`, the cytotoxicity at 10 µM was found to be 0.944%. On to `CCOC(=O)CNC(=O)NCc1cccn1Cc1ccccc1F`, for which the cytotoxicity at 10 µM was -2.24%.

`CCN(CC)c1nc2ccsc2c(=O)n1CCC(=O)NCc1ccco1`: the cytotoxicity at 10 µM was determined as 9.87%.

As for `COC1CN(C(=O)NC2CCCC2)CCC(=O)N(C)c2ccccc21` (stereo unspecified), the cytotoxicity at 10 µM was -9.35%. For the molecule `Cc1ccc(C(=O)N2CC[C@@]3(O)CCCC[C@H]3C2)cc1`, the cytotoxicity at 10 µM was -45.1%. The value for `Cn1nnnc1SC1CCc2ccccc2NC1=O` (stereo unspecified) was -3.22%.

Regarding `Cc1ccsc1C(O)CNC(=O)Cc1ccc(F)cc1` (stereo unspecified), the cytotoxicity at 10 µM turned out to be 3.15%.

With `O=C(c1ccccc1F)N1CCN(c2ccc(-n3cccc3)nn2)CC1`, the cytotoxicity at 10 µM was 53.2%. As for `CCN1CC2(CC1=O)CN(C(=O)c1ccsc1)CCN(C(=O)N(C)C)C2` (stereo unspecified), the cytotoxicity at 10 µM stood at 3.01%.

For `CC/N=c1\nc(NCC)nc2n1C(O)(Nc1cc(Cl)ccc1Cl)CS2` (stereo unspecified), the cytotoxicity at 10 µM was determined as 51.8%. In the case of `Cc1cc(C)n(C(=O)c2cn(C)nc2S(=O)(=O)N2CCSCC2)n1`, the cytotoxicity at 10 µM was -2.64%. The value for `O=C1CC(c2cccc(Cl)c2)c2snc(C(=O)O)c2N1` (stereo unspecified) was 2.91%; that for `CN1CCC(Cc2cncc(-c3ccccc3C(=O)O)n2)C1` (stereo unspecified) was -7.19%; that for `O=C(Cn1ccnc1)N1C[C@@H]2CC[C@H](Oc3ccc(Cl)cc3)[C@@H]2C1` was -3.8%. The value for `Cc1cnccc1CN1CC[C@@](C)(O)[C@H](Oc2cccc(F)c2)C1` was 1.52%; that for `CCc1nnc(Nc2cccc(C3CCN(CCO)CC3)n2)s1` was -6.41%. With `CCCN(CCn1c(=O)oc2ccccc21)CC1CC1`, the cytotoxicity at 10 µM was 1.78%.

As for `O=C(Nc1cc(Cl)ccc1N1CCCCC1)c1ccccn1`, the cytotoxicity at 10 µM is -55%. Turning to `Cc1ccc(-n2cc(C)cn2)c(NC(=O)NC2(C)CCOC2)c1` (stereo unspecified), the cytotoxicity at 10 µM was -43.2%.

`CCS(=O)(=O)CCCN1CCSCC1c1ccc(Cl)cc1` (stereo unspecified): the cytotoxicity at 10 µM was -5.05%. With `O[C@H]1Cc2ccccc2[C@H]1Nc1ncccc1C(F)(F)F`, the cytotoxicity at 10 µM was 5.95%. The value for `COc1ccc(C2CCCN2C(=O)NCCCn2cccn2)cc1` (stereo unspecified) was 7.53%. Under `Cc1cc(C)cc(C(=O)Nc2cccc(CN3CCCC3C(N)=O)c2)c1` (stereo unspecified) stands 4.38%; under `CCC(CNC(=O)c1ccccc1Br)N1CCc2ccccc2C1` (stereo unspecified), 16.6%; under `CC(C)CCCC(C)NC(=O)c1ccc(OCC(N)=O)cc1` (stereo unspecified), 10.2%. Regarding `OC(CN(Cc1ccccc1)Cc1ccccn1)c1cccs1` (stereo unspecified), the cytotoxicity at 10 µM was determined as 0.174%. Take `Cc1ccc(S(=O)(=O)Nc2ccc(-n3cccc3C(=O)O)c(C)c2)cc1`: the cytotoxicity at 10 µM is -3.94%. As for `Cc1ccccc1CN(C)C(=O)Cn1nc(-c2ccc(F)cc2)oc1=O`, the cytotoxicity at 10 µM was -19.3%. Under `Cc1cnn(CC(C)NCc2nc(-c3ccccn3)no2)c1` (stereo unspecified) stands 0.234%; under `c1cc(NCc2cscn2)cc(OCCN2CCCCC2)c1`, -20.7%. Under `Cn1cc(NC(=O)c2cccc(Cl)c2)c(=O)n(C)c1=O` stands -1.86%. `CC(C)(C)n1nc(C2CC2)cc1C(=O)NC1CCN(CC(N)=O)CC1`: the cytotoxicity at 10 µM was -2.06%. `CCS(=O)(=O)c1ccc2c(c1)OCCCO2`: the cytotoxicity at 10 µM is -2.3%. Take `CCN(c1ccccc1)S(=O)(=O)c1cc(C(=O)O)cc2c1CCC2`: the cytotoxicity at 10 µM was found to be 9.69%. Regarding `CC(CCNC(=O)NCCc1ccncc1)c1ccccc1` (stereo unspecified), the cytotoxicity at 10 µM is -5.82%. For `CN(Cc1ccncc1)C(=O)NCc1cn(-c2ccccc2)nn1`, the cytotoxicity at 10 µM was -55.7%.

For `O=C(NCc1ccccc1OCC1CC1)C1CCOC1` (stereo unspecified), the cytotoxicity at 10 µM stood at 4.94%. As to `CC(=O)Nc1ccc(C(=O)N(C)Cc2ccc(F)cc2F)s1`, the cytotoxicity at 10 µM was found to be 6.43%. For the molecule `Cc1nnc(CSCc2ccc(OCC(F)(F)F)nc2)o1`, the cytotoxicity at 10 µM was 2.49%. With `Clc1ccc(CNc2cnn(CCN3CCOCC3)c2)cc1Cl`, the cytotoxicity at 10 µM amounted to 3.2%.

With `O=C(CCN1CCCCC1c1cc2ccccc2[nH]1)N1CCOCC1` (stereo unspecified), the cytotoxicity at 10 µM turned out to be 7.82%.

For `COCCC(=O)N1CCN(CC2CC2)c2ncccc2C1`, the cytotoxicity at 10 µM is -96.7%. On to `CC(C)[C@@H](CO)Nc1cc(-c2cn[nH]c2)ncn1`, for which the cytotoxicity at 10 µM is -11.3%. Under `CN1C[C@@H](N)C[C@H]1C(=O)N1CCC(CCCc2ccccc2)CC1` stands -8.29%; under `CN(Cc1csc(-c2cccs2)n1)Cc1cccnc1N`, -1.06%; under `CCc1cnc(C)nc1NCCSc1nnc(C)n1CC`, -4.19%. On to `Cn1c(CN2CCC(OCc3cccnc3)CC2)cc2ccccc21`, for which the cytotoxicity at 10 µM is -2.65%.

For the molecule `CCC(C(=O)NC1(C(N)=O)CCCC1)n1cccn1` (stereo unspecified), the cytotoxicity at 10 µM was -9.13%. The value for `CCc1ncc(CN2CCOC(Cc3cccc(F)c3)C2)cn1` (stereo unspecified) was 0.0753%; that for `Cc1nc(CCNC(=O)C(N)c2c(C)n[nH]c2C)sc1C` (stereo unspecified) was 2.08%; that for `Cc1nn(C)c(C)c1NC(=O)c1cccc(CN2CC[C@H](O)C2)c1` was 1.08%.

As to `CCN(Cc1ccncc1)C1CCCN(C/C=C/c2ccc(F)cc2)C1` (stereo unspecified), the cytotoxicity at 10 µM amounted to 6.61%. On to `CCC1CN(C(=O)c2csc3nc(-c4ccc(Cl)cc4)cn23)CCN1` (stereo unspecified), for which the cytotoxicity at 10 µM is 1.6%. `CC(C)(O)CCc1cccc(C(=O)NCc2nccs2)c1`: the cytotoxicity at 10 µM was -50.7%. Under `O=c1c2cccc(Cl)c2ncn1C1CCNC1` (stereo unspecified) stands -41.2%; under `CN(C)c1nc2c(c(N(C)C)n1)CCN(C(=O)CN1CCC(O)CC1)C2`, 5.31%. With `CN(C)CCNc1ccc(-c2nc(COc3ccccc3)no2)cn1`, the cytotoxicity at 10 µM was found to be 10.2%. Regarding `Cc1n[nH]c(CN2CCN(CC3CC3)[C@@H]3CS(=O)(=O)C[C@@H]32)n1`, the cytotoxicity at 10 µM is -15.8%. As for `Cc1nc(-c2cn(CCN)nn2)n(-c2ccc3c(c2)CCC3)n1`, the cytotoxicity at 10 µM stood at 2.86%.

For the molecule `CSCCC1c2nc[nH]c2CCN1Cc1cncn1C` (stereo unspecified), the cytotoxicity at 10 µM was 13.3%. As to `CC[C@@]1(O)CCN(Cc2cc(C3CCCCC3)no2)C[C@H]1O`, the cytotoxicity at 10 µM was -4.18%.

`CC1CCCN(c2ccc(C(N)=O)cc2NC(=O)CC2=CCNCC2)C1` (stereo unspecified): the cytotoxicity at 10 µM was -46.3%. For the molecule `CCn1c(CC2CCN(C(=O)C3CCOC3)CC2)nn(C)c1=O` (stereo unspecified), the cytotoxicity at 10 µM was -18%. The value for `COCCc1noc(CN2C(=O)OC[C@@H]2C(C)C)n1` was -8.93%; that for `CCN1CCN(Cc2nc(CCc3ccccc3)n[nH]2)CC1` was -10.7%. For the molecule `Cc1noc(-c2ccnc(Oc3ccccc3CN3CCCCC3)c2)n1`, the cytotoxicity at 10 µM was -1.76%.

As to `CC(CN1CCC(c2ccccc2)CC1)n1cnc2ccccc21` (stereo unspecified), the cytotoxicity at 10 µM stood at 15.5%. For the molecule `CCc1[nH]c2c(CNc3cnccn3)cc(F)cc2c1C`, the cytotoxicity at 10 µM is -2.61%. As for `O=c1c2ccc(C(F)(F)F)cc2ncn1CCCN1CCCCC1CO` (stereo unspecified), the cytotoxicity at 10 µM was -5.98%. For the molecule `Cc1nonc1C1CCCN1Cc1ccc(C(=O)Nc2nccs2)cc1` (stereo unspecified), the cytotoxicity at 10 µM stood at 76.7%. Regarding `Cc1ccc(CN2CCN(c3cncc(N(C)C)n3)CC2=O)cc1C`, the cytotoxicity at 10 µM was -2.53%. Regarding `CN1CCCC2(CC1)CCN(C(=O)CCc1ccccc1O)CC2`, the cytotoxicity at 10 µM is -32.1%. `COCCCN1CCC(C(=O)c2cc(F)ccc2F)CC1`: the cytotoxicity at 10 µM is -10.9%. Under `O=C(N1CCCCC1)N1CCN(CC(O)c2ccccc2)CC1` (stereo unspecified) stands -7.45%; under `Cc1ccoc1C(=O)NC1CCN(Cc2cccc3ccccc23)CC1`, 0.561%; under `CCn1cnnc1CNC(=O)c1cc(Cl)ccc1F`, -7.75%. `Cc1ccc(NC2CCN(C(=O)COCC3CC3)CC2)nn1`: the cytotoxicity at 10 µM came to 0.132%. With `Cc1nc(C)n(CC2CCCN(Cc3noc(C)n3)C2)n1` (stereo unspecified), the cytotoxicity at 10 µM was -1.87%. Take `Cc1nc(C)n(C2CCCN(C(=O)c3cccc4cn[nH]c34)C2)n1` (stereo unspecified): the cytotoxicity at 10 µM is -8.86%. The value for `CCNC(=O)CCc1c(C)nc2cc(O)nn2c1C` was -12.6%; that for `CCc1ncncc1C(=O)N1CCCN(Cc2ccc(C)cc2)CC1` was -0.611%. As to `O=C(c1cc(C2CC2)on1)N1CCCC(n2cncn2)C1` (stereo unspecified), the cytotoxicity at 10 µM is -14%. Turning to `CCCC1CCCN(Cc2csc(-c3cnn(C)c3)n2)CC1` (stereo unspecified), the cytotoxicity at 10 µM was -1.47%. Under `NC(=O)C1CCCN(C(=O)c2cnc3c(cnn3C3CCCC3)c2)C1` (stereo unspecified) stands -5.54%; under `NC(=O)CC1CCN(C(=O)NCc2ccccc2-n2cccn2)CC1`, 2.19%.

`COC(=O)c1cccn1C1CCN(Cc2ccccc2)CC1`: the cytotoxicity at 10 µM was -12%. Take `Cc1cc(C(=O)N2CCc3nc(N4CCOCC4)nc(C)c3C2)c(C)o1`: the cytotoxicity at 10 µM is -110%. As for `CC(=O)N1[C@H](Cn2cncn2)C[C@@H]2CN(Cc3ccncc3)CC[C@@H]21`, the cytotoxicity at 10 µM worked out at 2.24%. For `CCS(=O)(=O)N1CCCC2(COCCN(c3ccccn3)C2)C1` (stereo unspecified), the cytotoxicity at 10 µM was -1.02%.

Regarding `COc1ncccc1CN1C[C@H]2CCN(c3ncccn3)C[C@H]2C1`, the cytotoxicity at 10 µM stood at 2.66%. As to `COc1ncccc1CN1CCC2(CC1)CC(OCC1CC1)CO2` (stereo unspecified), the cytotoxicity at 10 µM is 4.33%.

As to `O=C(C1CC=CC1)N1C[C@H]2CN(Cc3ccncc3)C(=O)[C@H]2C1`, the cytotoxicity at 10 µM is -86.6%. For `Cc1cnc(N2C[C@H]3CCCC(N(C)Cc4ccccn4)[C@H]3C2)nc1` (stereo partly specified), the cytotoxicity at 10 µM was -104%. As for `Fc1ccc(CN2CC[C@H]3O[C@@H](COCC4CCOCC4)CC[C@H]32)cc1`, the cytotoxicity at 10 µM was found to be 7.64%.

On to `COC[C@@]12CCO[C@@H]1CCN(Cc1ccc(C)s1)C2`, for which the cytotoxicity at 10 µM is -91.9%. As for `c1cc(CO[C@@H]2CC[C@H]3[C@H]2OCCN3Cc2ccoc2)ccn1`, the cytotoxicity at 10 µM turned out to be 10.8%.
